Test results from ChEMBL document CHEMBL2396655, “Design, synthesis, and biological evaluation of (E)-N-aryl-2-arylethenesulfonamide analogues as potent and orally bioavailable microtubule-targeted anticancer agents” (J Med Chem, 2013).
pIC50: −log10 of the molar value. In brackets after ≈: the same amount, converted by molar mass. Activity calls are given as the source filed them. The rule behind the calls is not given here.

Legend:
[1] = Growth inhibition of multidrug-resistant human MES-SA/Dx5 cells; assay type: functional
[2] = Growth inhibition of human MES-SA cells; assay type: functional
[3] = Growth inhibition of paclitaxel-resistant human 2008/17/4 cells; assay type: functional
Procedure, shortened: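 Cells grown in DMEM or RPMI with 10% FBS and penicillin-streptomycin, seeded at 2.5 × 10⁴ cells/mL/well; compound added 24 h later over a concentration range. After 96 h, viable cells counted by trypan blue exclusion in duplicate wells. GI₅₀ is the concentration giving 50% growth inhibition, reported as mean ± SD of two independent experiments.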

[4] = test system: MES-SA; experiment: Resistance factor, ratio of GI50 for multidrug-resistant human MES-SA/Dx5 cells to GI50 for human MES-SA cells; assay type: functional
[5] = test system: 2008; experiment: Growth inhibition of human 2008 cells; assay type: functional
[6] = test system: 2008; experiment: Resistance factor, ratio of GI50 for paclitaxel-resistant human 2008/17/4 cells to GI50 for human 2008 cells; assay type: functional
[7] = species on record: Bos taurus; experiment: Effect on bovine brain tubulin assessed as stabilization of microtubule polymerization at 10 uM over 40 mins by spectrophotometric analysis
Procedure, shortened: (§1)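 Purified bovine brain tubulin was incubated at 37 °C with 10 μM compound, DMSO or reference agents. Polymerization was followed as rising absorbance at 340 nm over 40 min. Data are representative of three independent experiments.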

[8] = test system: K562; experiment: Cytotoxicity against human K562 cells after 96 hrs by trypan blue exclusion assay; assay type: functional, cell-based
Procedure, shortened: (§2)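 Cells were grown in DMEM or RPMI with 10% FBS and plated at 2.5×10⁴ cells/well in 12-well dishes. Compounds were added 24 h later at various concentrations. After 96 h, viable cells were counted by trypan blue exclusion from duplicate wells. Results are the mean of two independent experiments.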

[9] = test system: DU-145; experiment: Cytotoxicity against human DU145 cells after 96 hrs by trypan blue exclusion assay; assay type: functional, cell-based; procedure, shortened: as §2
[10] = Solubility of the compound in water; assay type: physicochemical
[11] = species on record: Bos taurus; experiment: Inhibition of bovine brain tubulin assessed as destabilization of microtubule polymerization at 10 uM over 40 mins by spectrophotometric analysis; procedure, shortened: as §1
[12] = Cytotoxicity against human Caco2 cells after 1 hr by Alamar Blue assay; assay type: cell-based; settings: Caco-2 cells, read-out: LD50
[13] = test system: CCRF-CEM; experiment: Growth inhibition of human CEM cells; assay type: functional
[14] = test system: CCRF-CEM; experiment: Resistance factor, ratio of GI50 for multidrug-resistant human CEM/C2 cells to GI50 for human CEM cells; assay type: functional
[15] = test system: CEM/C2; experiment: Growth inhibition of multidrug-resistant human CEM/C2 cells; assay type: functional
[16] = molecular target: Tubulin (Sus scrofa) (UniProt P02554+P02550); experiment: Competitive binding affinity to pig brain tubulin vinblastine binding site at 0.1 to 100 uM after 1 hr by mass spectrophotometric analysis in presence of vinblastine
Procedure, shortened: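 Porcine brain tubulin (1.0 mg/mL) in PIPES 80 mM, MgCl₂ 2 mM, EGTA 0.5 mM, pH 6.9, at 37 °C. […] Competitor was 0.1–100 μM for 1 h. Unbound ligand in the 30 kDa ultrafiltrate was measured by MS. Runs were in triplicate; IC50 came from a Hill fit.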

[17] = test system: Daudi; experiment: Cytotoxicity against human Daudi cells after 96 hrs by trypan blue exclusion assay; assay type: functional; procedure, shortened: as §2
[18] = test system: PC-3; experiment: Cytotoxicity against human PC3 cells after 96 hrs by trypan blue exclusion assay; assay type: functional; settings: PC-3, 96 h; procedure, shortened: as §2
[19] = test system: HCT-15; experiment: Cytotoxicity against human HCT15 cells after 96 hrs by trypan blue exclusion assay; assay type: functional; settings: HCT-15, 96 h; procedure, shortened: as §2
[20] = test system: T47D; experiment: Cytotoxicity against human T47D cells after 96 hrs by trypan blue exclusion assay; assay type: functional; procedure, shortened: as §2
[21] = test system: HCT-116; experiment: Cytotoxicity against human HCT116 cells after 96 hrs by trypan blue exclusion assay; assay type: functional; settings: HCT-116, 96 h; procedure, shortened: as §2
[22] = test system: BT-20; experiment: Cytotoxicity against human BT20 cells after 96 hrs by trypan blue exclusion assay; assay type: functional; settings: BT-20, 96 h; procedure, shortened: as §2
[23] = test system: MOLT-4; experiment: Cytotoxicity against human MOLT4 cells after 96 hrs by trypan blue exclusion assay; assay type: functional; settings: MOLT-4, 96 h; procedure, shortened: as §2
[24] = Cytotoxicity against human RF48 cells after 96 hrs by trypan blue exclusion assay; assay type: functional; settings: RF48, 96 h; procedure, shortened: as §2
[25] = test system: BT-474; experiment: Cytotoxicity against human BT474 cells after 96 hrs by trypan blue exclusion assay; assay type: functional; settings: BT-474, 96 h; procedure, shortened: as §2
[26] = test system: NCI-H417; experiment: Cytotoxicity against human NCI-N417 cells after 96 hrs by trypan blue exclusion assay; assay type: functional; settings: NCI-H417, 96 h
Procedure, shortened: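 Cells grown in DMEM or RPMI with 10% FBS and 1 unit/mL penicillin-streptomycin, seeded in 12-well dishes at 2.5 ×10⁴ cells/mL/well. Compound added 24 h later at various concentrations. Viable cells counted by trypan blue exclusion from duplicate wells after 96 h. Value taken from dose-response curves of two independent experiments.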

[27] = Cytotoxicity against human H80 cells after 96 hrs by trypan blue exclusion assay; assay type: functional; settings: H80, 96 h; procedure, shortened: as §2
[28] = test system: OVCAR-3; experiment: Cytotoxicity against human OVCAR3 cells after 96 hrs by trypan blue exclusion assay; assay type: functional; settings: OVCAR-3, 96 h; procedure, shortened: as §2
[29] = test system: NCI-H187; experiment: Cytotoxicity against human NCI-H187 cells after 96 hrs by trypan blue exclusion assay; assay type: functional; settings: NCI-H187, 96 h; procedure, shortened: as §2
[30] = test system: LNCaP; experiment: Cytotoxicity against human LNCAP cells after 96 hrs by trypan blue exclusion assay; assay type: functional; procedure, shortened: as §2
[31] = test system: MIA PaCa-2; experiment: Cytotoxicity against human MIAPaCa2 cells after 96 hrs by trypan blue exclusion assay; assay type: functional; settings: MIA PaCa-2, 96 h; procedure, shortened: as §2
[32] = test system: SK-OV-3; experiment: Cytotoxicity against human SKOV3 cells after 96 hrs by trypan blue exclusion assay; assay type: functional; settings: SK-OV-3, 96 h; procedure, shortened: as §2
[33] = Cytotoxicity against human NAMALWA cells after 96 hrs by trypan blue exclusion assay; assay type: functional; settings: NAMALVA; procedure, shortened: as §2
[34] = Cytotoxicity against human U87 cells after 96 hrs by sulforhodamine B assay; assay type: functional, cell-based, U-87MG ATCC; settings: U-87 MG
[35] = test system: A-431; experiment: Cytotoxicity against human A431 cells after 96 hrs by trypan blue exclusion assay; assay type: functional; settings: A-431, 96 h; procedure, shortened: as §2

`CC(=O)O[C@H]1C(=O)[C@@]2(C)[C@H]([C@H](OC(=O)c3ccccc3)[C@]3(O)C[C@H](OC(=O)[C@H](O)[C@@H](NC(=O)c4ccccc4)c4ccccc4)C(C)=C1C3(C)C)[C@]1(OC(C)=O)CO[C@@H]1C[C@@H]2O` [PACLITAXEL] gave a GI50 [1] of 0.75 µM, a GI50 [2] of 0.004 µM and a GI50 [3] of 2 µM. It also gave a RatioGI50 [4] of 190, a GI50 [5] of 0.003 µM and a RatioGI50 [6] of 600. For the same compound, the Activity [7] was “Active”.

For `COc1cc(OC)c(/C=C/S(=O)(=O)Nc2ccc(OC)c(NC(C(=O)O)c3ccc(Br)cc3)c2)c(OC)c1` (stereo not drawn), the Activity [8] was “Dose-dependent effect”, the pIC50 ([8]; K562, 96 h) was 7.12 and the Activity [9] was “Dose-dependent effect”. It also gave a pIC50 ([9]; DU-145, 96 h) of 6.60 and a solubility [10] of 10000 µg/mL (≈ 16.5 mM).

With `COc1cc(OC)c(/C=C/S(=O)(=O)Nc2ccc(OC)c(NCC(=O)O)c2)c(OC)c1` the inhibition [11] was “Active”, the Activity [8] was “Dose-dependent effect” and the pIC50 ([8]; K562, 96 h) was 7.70. For the same compound, the Activity [9] was “Dose-dependent effect”, the pIC50 ([9]; DU-145, 96 h) was 6.40 and the solubility [10] was 10000 µg/mL (≈ 22.1 mM).

In the case of `O=c1cc[nH]c(=S)[nH]1` [THIOURACIL], the CC50 at 1 h [12] was > 1000 µM.

For `CC[C@@]1(O)C(=O)OCc2c1cc1n(c2=O)Cc2cc3ccccc3nc2-1` [CAMPTOTHECIN], the GI50 [13] was 0.002 µM, the RatioGI50 [14] was 500 and the GI50 [15] was 1 µM.

With `CC[C@]1(O)C[C@H]2CN(CCc3c([nH]c4ccccc34)[C@@](C(=O)OC)(c3cc4c(cc3OC)N(C=O)[C@H]3[C@@](O)(C(=O)OC)[C@H](OC(C)=O)[C@]5(CC)C=CCN6CC[C@]43[C@@H]65)C2)C1` the Activity [16] was “Active”.

`COc1ccc(NS(=O)(=O)/C=C/c2c(OC)cc(OC)cc2OC)cc1` gave a GI50 [17] of 0.1 µM, a GI50 [18] of 0.1 µM and a GI50 [19] of 0.1 µM. The Activity [8] was “Dose-dependent effect”, the GI50 ([8]; K562, 96 h) was 0.075 µM and the pIC50 ([8]; K562, 96 h) was 7.12. The GI50 [20] was 0.1 µM, the GI50 [21] was 0.1 µM and the GI50 [22] was 0.25 µM. The Activity [9] was “Dose-dependent effect”, the GI50 ([9]; DU-145, 96 h) was 0.075 µM and the pIC50 ([9]; DU-145, 96 h) was 6.70. For the same compound, the GI50 [23] was 0.1 µM, the GI50 [24] was 0.025 µM and the GI50 [25] was 0.25 µM. The GI50 [26] was 0.05 µM, the GI50 [27] was 0.1 µM and the GI50 [28] was 0.1 µM. It also gave a GI50 [29] of 0.1 µM, a GI50 [30] of 0.1 µM and a GI50 [31] of 0.1 µM. For the same compound, the GI50 [32] was 0.1 µM, the GI50 [33] was 0.1 µM and the pIC50 [34] was 6.64. The GI50 [35] was 0.03 µM.

In the case of `COc1cc(OC)c(/C=C/S(=O)(=O)Nc2ccc(OC)c(NC(C(=O)O)c3ccccc3)c2)c(OC)c1` (stereo not drawn), the Activity [8] was “Dose-dependent effect”, the pIC50 ([8]; K562, 96 h) was 6.52 and the Activity [9] was “Dose-dependent effect”. The pIC50 ([9]; DU-145, 96 h) was 7.12 and the solubility [10] was 10000 µg/mL (≈ 18.9 mM).

For `COc1cc(OC)c(/C=C/S(=O)(=O)Nc2ccc(OC)c(NC(C)C(=O)O)c2)c(OC)c1` (stereo not drawn), the Activity [8] was “Dose-dependent effect”, the pIC50 ([8]; K562, 96 h) was 8.10 and the Activity [9] was “Dose-dependent effect”. For the same compound, the pIC50 ([9]; DU-145, 96 h) was 7.40 and the solubility [10] was 10000 µg/mL (≈ 21.4 mM).

For `COc1cc(OC)c(/C=C/S(=O)(=O)Nc2ccc(OC)c(NC(C(=O)O)c3ccc(F)cc3)c2)c(OC)c1` (stereo not drawn), the Activity [8] was “Dose-dependent effect”, the pIC50 ([8]; K562, 96 h) was 7.70 and the Activity [9] was “Dose-dependent effect”. For the same compound, the pIC50 ([9]; DU-145, 96 h) was 7.12 and the solubility [10] was 10000 µg/mL (≈ 18.3 mM).
